An excerpt weighted towards active compounds, which were near 3.6% of everything screened.
PAFAH1B3 FP inh: inhibitors of human PAFAH1B3; Q15102; recombinant PAFAH1B3, FP-rhodamine probe, fluorescence polarization; inhibition, % at 3.39 µM; 340,000 compounds, 0.28% hits; AID 492972;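 active means inhibition above the screen-wide average of all tested compounds plus 3 SD, cut at about 25% in these data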;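 further: 0% = enzyme with DMSO only and 100% = wells lacking PAFAH1B3 protein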
IMP-1 inhibitor: blocks Pseudomonas aeruginosa IMP-1 metallo-beta-lactamase; purified IMP-1, nitrocefin hydrolysis, epi-absorbance fluorescence; inhibition, % at 5.6 µM; 290,000 compounds, 0.45% hits;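 active means inhibition above the mean plus 3 SD of all compounds in the same screening run, cut at about 4.5% in these data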;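 further: 0% = IMP-1 with DMSO and 100% = DMSO wells lacking enzyme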
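System: purified IMP-1 / Input: IMP-1 dispensed at 0.2 nM / Medium: 50 mM HEPES pH 7.1, 50 µM ZnSO4, 0.05% Brij 35 / Timing: 15 min enzyme–compound preincubation, then 25 min nitrocefin reaction, 25 °C / Technique: plate fluorescence quenching by hydrolysis product, ex 480/em 530 nm / Repeats: singlicate testing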
PAFAH1B2 FP inh: PAFAH1B2 (human) inhibition; P68402; recombinant PAFAH1B2, FP-rhodamine activity probe, fluorescence polarization; inhibition, % at 3.39 µM; 340,000 compounds, 1.2% hits;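 active means inhibition above the mean of all tested compounds plus 3 SD, cut at about 24% in these data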;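 further: 0% = enzyme with DMSO and 100% = wells lacking PAFAH1B2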
Target sequence (P68402 whole entry, looked up): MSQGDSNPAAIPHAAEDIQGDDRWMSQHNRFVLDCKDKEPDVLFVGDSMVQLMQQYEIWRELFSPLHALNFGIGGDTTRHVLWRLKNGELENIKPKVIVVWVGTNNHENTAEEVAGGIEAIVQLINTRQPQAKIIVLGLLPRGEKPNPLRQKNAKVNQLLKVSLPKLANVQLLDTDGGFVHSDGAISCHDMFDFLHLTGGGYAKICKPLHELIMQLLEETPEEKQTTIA
VIM-2 inh: inhibitors of Pseudomonas aeruginosa VIM-2 metallo-beta-lactamase; purified VIM-2, nitrocefin hydrolysis, epi-absorbance fluorescence; inhibition, % at 5.6 µM; 290,000 compounds, 0.89% hits;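 active means inhibition above the mean of all tested compounds plus 3 SD, cutoff set per screening run, cut at about 7.5% in these data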;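 further: red hydrolysis product quenches plate fluorescence so inhibitors raise well fluorescence; 0% = enzyme with DMSO and 100% = DMSO without enzyme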
pPAFAH FP inh: pPAFAH (human) enzyme inhibition | Q13093 | recombinant pPAFAH, FP-rhodamine probe fluorescence polarization | inhibition, % at 3.39 µM | 330,000 compounds, 1.5% hits | AID 463082;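 active means inhibition above the mean inhibition across the screen plus 3 SD, cut at about 25% in these data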;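 further: inhibitors block binding of the rhodamine activity-based probe so polarization drops; 0% = enzyme with DMSO and 100% = wells lacking pPAFAH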
Target sequence (Q13093 whole entry, looked up): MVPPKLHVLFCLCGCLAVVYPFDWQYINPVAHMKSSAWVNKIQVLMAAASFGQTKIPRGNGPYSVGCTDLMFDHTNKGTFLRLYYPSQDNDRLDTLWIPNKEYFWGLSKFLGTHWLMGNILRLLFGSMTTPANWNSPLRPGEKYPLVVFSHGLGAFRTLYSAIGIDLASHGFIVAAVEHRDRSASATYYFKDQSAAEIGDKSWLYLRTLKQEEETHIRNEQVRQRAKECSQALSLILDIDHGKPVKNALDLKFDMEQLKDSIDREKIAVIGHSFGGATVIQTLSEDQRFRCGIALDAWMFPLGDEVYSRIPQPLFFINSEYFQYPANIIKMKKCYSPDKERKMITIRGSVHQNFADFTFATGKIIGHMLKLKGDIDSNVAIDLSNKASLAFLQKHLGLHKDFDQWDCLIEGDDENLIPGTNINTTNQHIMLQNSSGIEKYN
PAFAH2 inh: PAFAH2 (human) inhibition; Q99487; recombinant PAFAH2, FP-rhodamine activity probe, fluorescence polarization; inhibition, % at 3.39 µM; 340,000 compounds, 0.99% hits;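 active means inhibition above the mean over all tested compounds plus 3 SD, cut at about 30% in these data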;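 further: inhibitors block probe labeling of enzyme so polarization drops; 0% = enzyme with DMSO and 100% = wells lacking PAFAH2 protein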
* = called active by the depositor; . = no result shown.

SMILES	PAFAH1B3 FP inh	IMP-1 inhibitor	PAFAH1B2 FP inh	VIM-2 inh	pPAFAH FP inh	PAFAH2 inh
Cc1ccc(-n2c(C)cc(-c3csc(N)n3)c2C)cc1	0.8	-1.5	-1.6	-4.2	25.1*	2.8
COc1ccc(/C=C2\SC(=O)N(CC(=O)Nc3ccccc3O)C2=O)cc1OC	1.0	-1.9	2.4	-0.6	.	-8.5
Cc1nc2c(ccc3nc(NC(=O)C4CC4)sc32)s1	2.4	-2.4	-1.3	8.6*	0.4	-1.1
CCC(C)Nc1nc(N)c([N+](=O)[O-])c(Nc2cc(OC)ccc2OC)n1 (configuration not stated)	9.2	-3.7	5.9	1.2	29.1*	13.2
CC1CCN(S(=O)(=O)c2ccc(Cl)s2)CC1	8.3	.	25.4*	.	1.2	-6.5
CCc1ccc(S(=O)(=O)/N=C2/C=C(Sc3ncn[nH]3)C(=O)c3ccccc32)cc1	49.9*	-2.8	50.1*	-1.6	5.5	40.8*
O=C(Cc1n[nH]c(=O)c2ccccc12)OCC(=O)c1ccc(F)c(F)c1	8.6	.	-1.2	.	1.5	1.8
C[C@@H]1COC(=O)[C@H](Cc2ccc(F)cc2)C/C=C\C[C@@H](CC(=O)NCCO)C(=O)N1	5.9	.	32.9*	.	0.2	1.4
Cc1ccccc1COC(=O)c1cc([N+](=O)[O-])ccc1N1CCOCC1	-3.8	-3.1	3.8	-3.4	3.7	-13.6
CCC1Sc2ccc(S(=O)(=O)CCC(=O)Nc3c(Cl)cc(OC)cc3OC)cc2NC1=O (configuration not stated)	7.4	-0.9	-1.7	-3.0	5.0	8.0
CCOC(=O)N1CCN(C(=O)c2cn(CC)c3ccc(S(=O)(=O)N(C)C4CCCCC4)cc3c2=O)CC1	5.1	-4.9	5.7	-3.0	0.7	2.8
CC(Oc1ccc2c3c(c(=O)oc2c1)CCCC3)C(=O)NCCN1CCOCC1 (configuration not stated)	7.9	-0.8	4.6	6.9	5.0	3.4
CCOC(=O)C1CCN(C(=O)CSc2ccc(Cl)cc2)CC1	3.0	-2.0	1.8	-1.3	6.3	2.0
CCOC(=O)c1c(OCC)[nH]c2c1cc(O)c1ccccc12	10.9	-2.6	11.4	0.9	27.1*	8.4
Cc1cc(C)cc(OCC(=O)OCc2cc([N+](=O)[O-])cc3c2OCOC3)c1	2.7	.	-1.0	.	20.3	2.8
CCC(C)Nc1nc(-c2ccc3c(c2)NC(=O)CO3)cs1 (configuration not stated)	1.1	-0.3	-0.4	-2.6	25.1*	3.3
O=C(C[C@H]1C/C=C\CC[C@H](Cc2ccc(F)cc2)C(=O)OCCNC1=O)NCCO	11.3	.	5.3	.	6.8	1.1
O=C(NCc1ccc(F)cc1)C1CCCN1S(=O)(=O)c1ccccc1C(F)(F)F (configuration not stated)	3.2	.	5.2	.	4.4	-5.2
CC1C2(C)OC(=N)C(C#N)(C(C)O2)C1(C#N)C#N (configuration not stated)	59.6*	-3.0	52.6*	-1.8	3.9	75.4*
Nc1nc(=S)c2ncn([C@@H]3O[C@H](CO)[C@@H](O)[C@H]3O)c2[nH]1	-2.3	.	-5.0	.	-0.7	2.1
CCCCCCSC1=C(C#N)C(c2ccc(C)o2)CC(=O)N1 (configuration not stated)	10.1	-2.2	5.3	-1.3	25.4*	18.3
COc1ccc(C(CNC(=O)c2oc3c(Cl)cccc3c2C)N2CCCC2)cc1 (configuration not stated)	8.7	.	-1.0	.	2.8	2.2
O=C(NCCN1CCN(c2ccccc2)CC1)c1cccn2c(=O)c3ccccc3nc12	-1.0	-2.7	3.0	2.6	1.1	-2.5
Cc1ccc2oc(=O)c3cc(C(=O)NCCN4CCc5ccccc5C4)sc3c2c1	4.6	-3.9	0.2	3.4	-7.0	-3.8
O=C(O)c1cccc(-c2nnn(Cc3ccccc3)n2)c1	6.5	-2.4	3.5	-3.5	2.3	-6.8
SMILES	PAFAH1B3 FP inh	IMP-1 inhibitor	PAFAH1B2 FP inh	VIM-2 inh	pPAFAH FP inh	PAFAH2 inh
NC(=O)C1CCN(C(=O)CCNS(=O)(=O)c2ccccc2F)CC1	3.1	.	2.9	.	-2.0	-0.9
CN(C)c1ccc(/C=C2\SC(N3CCCCC3)=NC2=O)cc1	10.4	0.8	0.2	3.2	27.8*	2.4
CC(NC(=O)Nc1ccccc1Cl)c1ccc2c(c1)OCO2 (configuration not stated)	1.8	-0.8	2.5	-1.0	-1.6	2.1
CCOc1ccc(S(=O)(=O)Nc2ccc(C(=O)NNC(=O)c3ccncc3)cc2)cc1	10.6	.	4.8	.	7.2	3.3
CC(C(=O)N(C)C1CCS(=O)(=O)C1)N1C(=O)/C(=C/c2ccco2)SC1=S (configuration not stated)	-2.3	2.4	-0.5	-3.2	22.4	-7.6
COc1ccc(S(=O)(=O)N2CCN(Cc3cc(=O)n4ccccc4n3)CC2)cc1	4.7	.	0.7	.	0.6	9.7
CC(C)(C)OC(=O)[C@H]1[C@H](c2ccc([N+](=O)[O-])cc2)C2(C(=O)c3ccccc3C2=O)C2c3ccccc3C=NN21 (some centres not stated)	1.7	-0.1	83.8*	0.2	10.8	6.7
O=S(=O)(NCC(c1ccc2c(c1)OCO2)N1CCOCC1)c1ccc(F)cc1 (configuration not stated)	1.2	.	2.6	.	4.6	-2.4
O=C1C2C3C=CC(CO)(O3)C2C(=O)N1c1ccc(-c2ccccc2)cc1 (configuration not stated)	.	-2.5	.	0.3	27.8*	.
O=C(O)c1ccc(-n2nnnc2SCc2ccccc2Br)cc1	4.6	-2.5	27.4*	-2.2	1.1	1.4
COc1ccc(C2=NN(c3ccc(C(=O)O)cc3)C(c3ccc(OC)c(OC)c3)C2)cc1 (configuration not stated)	17.9	-2.6	7.6	-1.0	26.9*	14.3
CC(C)c1ccc(S(=O)(=O)Nc2ccc(-n3cnnn3)cc2)cc1	4.0	.	7.4	.	.	2.3
N#Cc1nc(COc2ccc(Cl)cc2)oc1NCc1ccc2c(c1)OCO2	3.1	-2.0	28.9*	-3.8	1.5	-4.2
Cc1nn(C2CCS(=O)(=O)C2)c(C)c1CN(C)C(=O)c1cccc(Cl)c1 (configuration not stated)	-1.3	.	1.8	.	3.4	-6.5
CCN(CC)S(=O)(=O)c1ccc(N2CCOCC2)c(NC(=O)c2c3c(nc4ccccc24)CCC3)c1	-2.8	0.5	-5.8	-2.4	26.3*	17.4
NC(=S)NN=C1C=CCCC1	15.6	.	7.2	.	.	-0.7
CC(C)=C1CCC(C)CC1=NNC(N)=S (configuration not stated)	6.7	.	27.3*	.	.	4.8
CCOc1ccc(C2C(C(=O)OC)=CN(C(C)c3ccccc3)C=C2C(=O)OC)cc1 (configuration not stated)	7.3	-0.8	6.2	-1.7	4.4	0.4
Cc1ccc(C(=O)/C=C/c2cc(Br)cc(Br)c2O)o1	3.4	-2.9	1.6	-5.9	30.7*	34.0*
O=C(Oc1ccccc1)c1c(Cl)cccc1P(=O)(O)O	1.7	1.3	0.7	8.5*	6.5	-7.6
COc1cccc(CN(C)C(=O)c2ccc(COc3ccc(Cl)cc3)cc2)c1OC	-3.2	-3.8	24.8*	-2.0	7.8	-7.4
N#Cc1c(C(F)(F)F)cc(-c2cccc(Cl)c2)[nH]c1=O	-5.5	-0.3	1.9	8.7*	8.8	-2.3
N#Cc1ccc(C(=O)OCC(=O)Nc2cccc(S(=O)(=O)N3CCCCC3)c2)cc1	17.6	.	-6.4	.	1.5	-0.8
Oc1ccc(-c2c(C3=CCCCC3)sc3ccccc23)cc1	10.3	5.1*	7.7	0.0	7.6	-1.3

High-throughput results as filed in PubChem BioAssay.
